Measured values taken from ChEMBL document CHEMBL3600361, “Hydnocarpin-Type Flavonolignans: Semisynthesis and Inhibitory Effects on Staphylococcus aureus Biofilm Formation” (J Nat Prod, 2015).
≈ marks a conversion by molar mass, not a printed value. Calls of active or inactive are those of the source. No cut-off for these calls is given here.

Assays:
Staphylococcus aureus [1] = test: Toxicity in Staphylococcus aureus 8325-4 assessed as inhibition of bacterial growth; format: organism-based
Staphylococcus aureus [2] = test: Disruption of biofilm formation in Staphylococcus aureus 8325-4 after 24 hrs by microtiter plate assay; format: functional, organism-based
Staphylococcus aureus [3] = test: Inhibition of biofilm formation in Staphylococcus aureus 8325-4 after 24 hrs by microtiter plate assay; format: functional, organism-based; details: for EC50: Staphylococcus aureus, 8325-4, 24 h
Method in brief: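 Static 96-well crystal-violet assay with S. aureus 8325-4. Inoculum came from an overnight BHI agar culture, suspended in 0.9% NaCl to McF 0.5, 5 μL per well into TS medium containing compounds as monosodium salts at […]. Plates ran 24 h at 37 °C. Wells were rinsed three times, stained with 1% crystal violet for 15 min and eluted with 96% ethanol. Read at A630, at least triplicate.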

Staphylococcus aureus [4] = test: Antibacterial activity against Staphylococcus aureus 8325-4 by microbroth dilution method; format: functional
Method in brief: (§1)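 Standard broth microdilution in Mueller-Hinton broth gave MICs. For the combination lines, enrofloxacin MIC was measured with the tested compound present at the stated concentration.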

Staphylococcus aureus [5] = test: Antibacterial activity against Staphylococcus aureus ATCC 29213 by microbroth dilution method; format: functional; method in brief: as §1
Staphylococcus aureus [6] = test: Antibacterial activity against methicillin-resistant Staphylococcus aureus N315 by microbroth dilution method; format: functional
Method in brief: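 MIC against methicillin-resistant S. aureus N315, determined by standard microbroth dilution in Mueller-Hinton broth.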

Staphylococcus aureus [7] = test: Antibacterial activity against Staphylococcus aureus 8325-4 assessed as reduction of enrofloxacin MIC at 1 ug/ml by microbroth dilution method; format: functional; method in brief: as §1
Staphylococcus aureus [8] = test: Antibacterial activity against methicillin-resistant Staphylococcus aureus N315 assessed as reduction of enrofloxacin MIC at 1 ug/ml by microbroth dilution method; format: functional
Method in brief: (§2)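 Standard microbroth dilution in Mueller-Hinton broth against methicillin-resistant S. aureus N315. The enrofloxacin MIC was determined with the test compound added to the broth.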

Staphylococcus aureus [9] = test: Inhibition of biofilm formation in Staphylococcus aureus 8325-4 at […] after 24 hrs by microtiter plate assay in presence of glucose; format: functional, organism-based
Method in brief: (§3)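 Same static crystal-violet biofilm protocol as above, with 1% glucose added to the TS medium. S. aureus 8325-4 grew 24 h at 37 °C with the compound. Adherent cells were stained with crystal violet, eluted in ethanol and read at A630. Means come from three independent experiments.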

Staphylococcus aureus [10] = test: Antibacterial activity against Staphylococcus aureus ATCC 29213 assessed as reduction of enrofloxacin MIC at 32 ug/ml by microbroth dilution method; format: functional; method in brief: as §1
Staphylococcus aureus [11] = test: Antibacterial activity against Staphylococcus aureus ATCC 29213 assessed as reduction of enrofloxacin MIC at 8 ug/ml by microbroth dilution method; format: functional; method in brief: as §1
Staphylococcus aureus [12] = test: Antibacterial activity against methicillin-resistant Staphylococcus aureus N315 assessed as reduction of enrofloxacin MIC at 8 ug/ml by microbroth dilution method; format: functional; method in brief: as §2
Staphylococcus aureus [13] = test: Antibacterial activity against methicillin-resistant Staphylococcus aureus N315 assessed as reduction of enrofloxacin MIC at 32 ug/ml by microbroth dilution method; format: functional; method in brief: as §2
Staphylococcus aureus [14] = test: Inhibition of biofilm formation in Staphylococcus aureus 8325-4 at 8 mM after 24 hrs by microtiter plate assay in presence of glucose; format: functional; details: 8325-4, 24 h; method in brief: as §3
Staphylococcus aureus [15] = test: Antibacterial activity against Staphylococcus aureus ATCC 29213 assessed as reduction of enrofloxacin MIC at 1 ug/ml by microbroth dilution method; format: functional; method in brief: as §1
Staphylococcus aureus [16] = test: Antibacterial activity against Staphylococcus aureus 8325-4 assessed as reduction of enrofloxacin MIC at 8 ug/ml by microbroth dilution method; format: functional; method in brief: as §1
Staphylococcus aureus [17] = test: Antibacterial activity against Staphylococcus aureus 8325-4 assessed as reduction of enrofloxacin MIC at 32 ug/ml by microbroth dilution method; format: functional; method in brief: as §1

| SMILES | Activity (Staphylococcus aureus [1]) | Activity (Staphylococcus aureus [2]) | MBIC (Staphylococcus aureus [3]) [µM] | EC50 (Staphylococcus aureus [3]) [µg/mL] | further results |
| --- | --- | --- | --- | --- | --- |
| COc1cc([C@H]2Oc3cc(-c4oc5cc(O)cc(O)c5c(=O)c4O)ccc3O[C@@H]2CO)ccc1O | Non-toxic | inactive | 64 | 16 (≈ 33.3 µM) | – |
| COc1cc(C2Oc3cc(-c4cc(=O)c5c(O)cc(O)cc5o4)ccc3OC2CO)ccc1O (racemic) | Non-toxic | inactive | 32 | 4 (≈ 8.61 µM) | – |
| CCN1CCN(c2cc3c(cc2F)c(=O)c(C(=O)O)cn3C2CC2)CC1 [ENROFLOXACIN] | – | – | – | – | MIC (Staphylococcus aureus [4]): 0.5 µg/mL (≈ 1.39 µM); MIC (Staphylococcus aureus [5]): 1 µg/mL (≈ 2.78 µM); MIC (Staphylococcus aureus [6]): 2 µg/mL (≈ 5.56 µM) |
| COc1cc(C2Oc3c(O)cc(-c4cc(=O)c5c(O)cc(O)cc5o4)cc3C2CO)ccc1O (stereo unspecified) | Non-toxic | inactive | > 124 | 64 (≈ 138 µM) | – |
| COc1cc([C@H]2Oc3ccc(-c4cc(=O)c5c(O)cc(O)cc5o4)cc3O[C@@H]2CO)ccc1O | Non-toxic | inactive | 64 | 16 (≈ 34.5 µM) | – |
| COc1cc([C@@H]2Oc3cc(-c4cc(=O)c5c(O)cc(O)cc5o4)ccc3O[C@H]2CO)ccc1O | Non-toxic | inactive | 8 | 2 (≈ 4.31 µM) | MIC (Staphylococcus aureus [7]): 0.125 µg/mL; MIC (Staphylococcus aureus [8]): 1 µg/mL; inhibition (Staphylococcus aureus [9]): Active; MIC (Staphylococcus aureus [10]): 0.0625 µg/mL; MIC (Staphylococcus aureus [11]): 0.0625 µg/mL; MIC (Staphylococcus aureus [12]): 0.5 µg/mL; MIC (Staphylococcus aureus [13]): 0.5 µg/mL; inhibition at 8000 µM (Staphylococcus aureus [14]): 80%; MIC (Staphylococcus aureus [15]): 0.25 µg/mL; MIC (Staphylococcus aureus [16]): 0.0625 µg/mL; MIC (Staphylococcus aureus [17]): 0.0625 µg/mL |
| COc1cc([C@H]2Oc3cc(-c4cc(=O)c5c(O)cc(O)cc5o4)ccc3O[C@@H]2CO)ccc1O [HYDNOCARPIN] | Non-toxic | inactive | 64 | 16 (≈ 34.5 µM) | – |
| COc1cc([C@H]2Oc3ccc([C@H]4Oc5cc(O)cc(O)c5C(=O)[C@@H]4O)cc3O[C@@H]2CO)ccc1O [ISOSILYBIN A] | Non-toxic | inactive | 124 | 32 (≈ 66.3 µM) | – |
| COc1cc(C2Oc3cc([C@H]4Oc5cc(O)cc(O)c5C(=O)[C@@H]4O)ccc3OC2CO)ccc1O (stereo partly specified) [SILIBININ] | Non-toxic | inactive | > 124 | 64 (≈ 133 µM) | – |
